Screening data from PubChem BioAssay.
Sampled rows, rich in hits. Any-hit rate of the full collection: about 2.6%.
5-HT1A blocker: human 5-HT1a receptor antagonists, primary screen, cell-based, CHO, Ga15 NFAT-bla reporter | AID 612, 2007 | inhibition, % at 10 µM | 5-hydroxytryptamine receptor 1A (Homo sapiens), P08908 | CHO 5-HT1a Ga15 NFAT-bla reporter, antagonist mode | hit rate 0.68% among 62,000;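 active = inhibition above the mean of all tested compounds plus 3 SD, cut at about 43% in these data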;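 note: receptor stimulated by 5-CT agonist at 100 nM near EC80; beta-lactamase reporter measured by ratiometric fluorescence of a cleavable substrate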
Target sequence (P08908 whole entry, looked up): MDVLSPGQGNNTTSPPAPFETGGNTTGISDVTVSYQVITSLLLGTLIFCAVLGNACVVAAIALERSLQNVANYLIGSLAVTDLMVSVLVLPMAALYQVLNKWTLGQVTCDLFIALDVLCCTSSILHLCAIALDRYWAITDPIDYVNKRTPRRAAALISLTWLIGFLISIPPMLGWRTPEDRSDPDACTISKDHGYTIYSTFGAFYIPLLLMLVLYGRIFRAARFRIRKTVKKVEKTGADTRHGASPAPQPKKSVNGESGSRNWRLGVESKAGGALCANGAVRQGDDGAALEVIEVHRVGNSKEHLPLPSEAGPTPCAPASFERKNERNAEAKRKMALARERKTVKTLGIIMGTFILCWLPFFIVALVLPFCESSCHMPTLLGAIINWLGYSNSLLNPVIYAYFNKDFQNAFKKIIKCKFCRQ
HTR1E agonist: 5-HT1E receptor agonists, primary screen, cell-based, HTS | activation, % at 6 µM | hit rate 0.69% among 65,000 | CHO 5-HT1E Ga15 NFAT-bla reporter, FRET; 0% DMSO wells, 100% control agonist wells;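 active = activation above a set limit, the screen-wide mean activation plus 3 SD, cut at about 8.5% in these data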;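 note: 100% = positive control agonist at 1 µM giving full maximal response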
HEK293 NFkB inh: inhibitors of PMA/ionomycin-induced NF-kB reporter, primary screen, antigen receptor NF-kB inhibitor project, cell-based, HEK-293 luciferase reporter, luminescence | HEK-293 NF-kB luciferase reporter | hit rate 0.21% among 62,000 | inhibition, % at 3 µM;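 active = inhibition above the mean of all tested compounds plus 3 SD, cut at about 40% in these data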;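 note: 0% = stimulated DMSO wells and 100% = 10 µM reference inhibitor 5653914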
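System: NF-kB luciferase reporter HEK-293 cells | Replication: Single test | Control set: DMSO vs reference inhibitor | Evaluation: % inhibition | Schedule: 1 h pretreatment, 16 h stimulation, 37 °C | Probe or stimulus: PMA with ionomycin | Compound dosing: One dose, 3 µM | Detection: Luciferase luminescence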
HTR1E antagonist: 5-HT1E receptor antagonists, primary screen, cell-based, HTS. CHO 5-HT1E Ga15 NFAT-bla reporter, FRET, antagonist. inhibition, % at 6 µM. hit rate 0.99% among 65,000;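 active = inhibition above a set limit, the mean inhibition across every tested compound plus 3 SD, cut at about 29% in these data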;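 note: signal is the 460 over 535 nm emission ratio of beta-lactamase substrate; 0% = agonist plus DMSO wells and 100% = wells without agonist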
HTR1A agonist: human 5-HT1a receptor agonists, primary screen, cell-based, CHO, Ga15 NFAT-bla reporter. 5-hydroxytryptamine receptor 1A (Homo sapiens), P08908. CHO 5-HT1a Ga15 NFAT-bla reporter, FRET ratio; 0% basal, 100% maximal reference agonist. activation, % at 10 µM. hit rate 0.56% among 65,000;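 active = activation above the screen-wide mean activation plus 3 SD, cut at about 19% in these data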;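 note: 0% = DMSO wells and 100% = 5-CT at EC100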
* = called active by the depositor.

Results for Fc1ccc(CSc2ncnc3c2oc2ccccc23)cc1 ?
5-HT1A blocker: -7; HTR1E agonist: 1; HEK293 NFkB inh: 7; HTR1E antagonist: 0; HTR1A agonist: 1

What do the screens show for `O=C(O)CCCNS(=O)(=O)c1cccs1`?
5-HT1A blocker: 7; HTR1E agonist: -1; HEK293 NFkB inh: 12; HTR1E antagonist: 11; HTR1A agonist: 20*

Results for Cc1nn(-c2ccccc2)c(OC(=O)c2cccs2)c1S(=O)(=O)c1ccccc1 ?
5-HT1A blocker: -6; HTR1E agonist: -1; HEK293 NFkB inh: 0; HTR1E antagonist: 4; HTR1A agonist: 81*

What do the screens show for `CC1(C)CC2CC(C)(CN2C(=O)C23CCC(C)(C(=O)O2)C3(C)C)C1` (configuration not stated)?
5-HT1A blocker: 6; HTR1E agonist: -1; HEK293 NFkB inh: 16; HTR1E antagonist: 2; HTR1A agonist: -1

What do the screens show for `COc1ccc(N2CCN(C(c3ccccc3)c3nnnn3Cc3ccc(F)cc3)CC2)cc1` (configuration not stated)?
5-HT1A blocker: 8; HTR1E agonist: 0; HEK293 NFkB inh: 15; HTR1E antagonist: 4; HTR1A agonist: -1

How did c1ccc(N2CCN(Cc3cn4cccnc4n3)CC2)cc1 do in these assays?
5-HT1A blocker: -3; HTR1E agonist: 59*; HEK293 NFkB inh: -8; HTR1E antagonist: 7; HTR1A agonist: -1

How did Cc1ccc(CCNC(=O)CC2Oc3ccc(C)cc3NC2=O)cc1 (configuration not stated) do in these assays?
5-HT1A blocker: -6; HTR1E agonist: 0; HEK293 NFkB inh: -2; HTR1E antagonist: -9; HTR1A agonist: 1

What do the screens show for `COc1cc(OC)c(-c2nn3c(C4CCCCC4)nnc3s2)cc1OC`?
5-HT1A blocker: -2; HTR1E agonist: 1; HEK293 NFkB inh: 15; HTR1E antagonist: 33*; HTR1A agonist: 3

How did CCC(=O)N1CCN(c2ccccc2NC(=O)COc2cc(C)ccc2C(C)C)CC1 do in these assays?
5-HT1A blocker: 58*; HTR1E agonist: -1; HEK293 NFkB inh: 20; HTR1E antagonist: 3; HTR1A agonist: 5

How did CC1(C)CC(=O)C2=C(C1)NC(SCC(=O)Nc1ccccc1)=C(C#N)C2c1ccco1 (configuration not stated) do in these assays?
5-HT1A blocker: 38; HTR1E agonist: 0; HEK293 NFkB inh: -4; HTR1E antagonist: 33*; HTR1A agonist: -2

What do the screens show for `CCOC(=O)c1cnc2c(OC)cccc2c1N1CCN(c2ccccc2OC)CC1`?
5-HT1A blocker: 38; HTR1E agonist: 9.1*; HEK293 NFkB inh: -6; HTR1E antagonist: 2; HTR1A agonist: 2

What do the screens show for `c1ccc(N2CCN(Cc3ccsc3)CC2)nc1`?
5-HT1A blocker: 2; HTR1E agonist: 6; HEK293 NFkB inh: 13; HTR1E antagonist: -10; HTR1A agonist: 0

How did Cn1cccc1C(=O)c1ccc(Cl)cc1Cl do in these assays?
5-HT1A blocker: 4; HTR1E agonist: 0; HEK293 NFkB inh: 2; HTR1E antagonist: 11; HTR1A agonist: -3

How did Cc1c(C(=O)c2no[n+]([O-])c2C(=O)c2cnn(C)c2C)cnn1C do in these assays?
5-HT1A blocker: 46*; HTR1E agonist: -1; HEK293 NFkB inh: 10; HTR1E antagonist: 10; HTR1A agonist: -1

How did Cc1ccc(/C=c2/sc3nnc(-c4ccccc4Cl)n3c2=O)o1 do in these assays?
5-HT1A blocker: 46*; HTR1E agonist: 0; HEK293 NFkB inh: -2; HTR1E antagonist: 0; HTR1A agonist: 0

What do the screens show for `COc1cccc(C(c2nnnn2Cc2ccco2)N2CCN(c3cccc(C)c3C)CC2)c1OC` (configuration not stated)?
5-HT1A blocker: 52*; HTR1E agonist: 2; HEK293 NFkB inh: 27; HTR1E antagonist: -22; HTR1A agonist: 3

How did CC1CCN(c2oc(-c3ccccc3Cl)nc2C#N)CC1 do in these assays?
HTR1E agonist: 0; HTR1E antagonist: 37*; HTR1A agonist: 1

How did COc1ccc(OC)c(C2=Nn3c(nnc3-c3ccncc3)SC2)c1 do in these assays?
5-HT1A blocker: -10; HTR1E agonist: 1; HEK293 NFkB inh: 3; HTR1E antagonist: 16; HTR1A agonist: 3
